# STAT1 activator – increases IFN-gamma driven STAT1 reporter signal; NIH 3T3 STAT1-luciferase reporter, luminescence; 100% = IFN-gamma alone, no compound; activation (% of control), % at 5.5 µM; hit rate 2.6% among 200,000;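 active = activation above the screen-wide mean activation plus 3 SD, cut at about 130% in these data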;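 note: raw ratio to IFN-gamma control signal so 100% means no change and 0% no light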
# STAT3 inh – reduces IL-6 driven STAT3 reporter signal; U3A cells, IL-6 STAT3-luciferase reporter, luminescence; host cell line lacks STAT1; inhibition, % at 5.5 µM; hit rate 0.89% among 190,000; AID 862;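 active = inhibition above the mean inhibition across all screened compounds plus 3 SD, cut at about 44% in these data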;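 note: 0% = DMSO only wells and 100% = 100 µM nifuroxazide control wells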
# APP 5'UTR act – activates APP 5'UTR luciferase reporter | SH-SY5Y APP 5'UTR luciferase reporter, luminescence; zero percent = DMSO vehicle wells | activation, % at 2 µM | hit rate 1% among 190,000 | AID 1276;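 active = activation above a set limit, based on mean plus 3 SD of controls, cut at about 140% in these data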
# STAT3 act – STAT3 signaling activation; U3A cells, IL-6 STAT3-luciferase reporter, luminescence; 100% = signal with IL-6 EC80 alone; activation (% of control), % at 5.6 µM; hit rate 0.91% among 190,000;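 active = activation above the screen-wide mean of compound activation plus 3 SD, cut at about 130% in these data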;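 note: 0% = background luminescence of wells with medium and substrate only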
#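 Test system: STAT3-luciferase reporter U3A cells; Detection: reporter luminescence signal; Times: 1 h compound pre-exposure, 6 h IL-6 stimulation, 37 °C; Benchmarks: IL-6-only high control; Also added: IL-6 stimulus at 33 ng/mL final.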
# NF-kB neuron act – NF-kB expression increase, human neuronal cells; NF-kB reporter expression; stronger effect = higher value; fold change at 12.5 µM; hit rate 1.6% among 190,000; in the data active = fold change above about 3.3
# STAT1 inh – STAT1 signaling inhibition; NIH 3T3 STAT1-luciferase reporter, IFN-gamma, luminescence; inhibition, % at 5.5 µM; hit rate 0.35% among 200,000; AID 920;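 active = inhibition above a set limit, the mean inhibition across all tested compounds plus 3 SD, cut at about 34% in these data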;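 note: 0% = IFN-gamma with DMSO and 100% = IFN-gamma with 300 µM nifuroxazide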
# STAT1 activ conf – STAT1 activation, confirmation assay; shares compounds with STAT1 activator; NIH 3T3 STAT1-luciferase reporter, IFN-gamma potentiation, luminescence; 100% = IFN-gamma EC80 alone, no compound; activation (% of control), % at 5.7 µM; hit rate 97% among 1,200;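 active = activation above a set limit carried over from the earlier primary STAT1 screen, cut at about 140% in these data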;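 note: simple ratio to median IFN-gamma plus DMSO wells so 0% means no light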
# NFkB act – NF-kappaB activation in STAT1 activator counter-screen; activation (% of control), % at 5.7 µM; HEK293T NF-kB luciferase reporter, TNF-alpha stimulated, luminescence; 100% = TNF-alpha with vehicle only; shares compounds with STAT1 activator; hit rate 43% among 1,200;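 active = activation above the mean of solvent-only control wells plus 3 SD, set per campaign, cut at about 130% in these data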;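 note: TNF-alpha given at a submaximal dose yielding about 80% of full reporter signal; values are well signal over median control so 100% means no change and 0% no light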
# STAT3 act 2 – counter-screen for STAT1 activators: human STAT3 activation. hit rate 46% among 1,200. U3A cells STAT3-luciferase reporter, IL-6, luminescence; cells lack STAT1; 100 = IL-6 alone, no compound effect. AID 1316. activation (% of control), % at 5.7 µM. shares compounds with STAT1 activator;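 active = activation above the solvent-only control well mean plus 3 SD, set per plate batch, cut at about 110% in these data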;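 note: 0% = no luminescence and 100% = median IL-6 plus DMSO wells; higher means more STAT3 reporter activation so hits are non-selective activators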
# Active calls of the source: *; . = no result given. This is a sample that favours compounds with a hit; in the whole collection about 5.1% have one here.
SMILES,STAT1 activator,STAT3 inh,APP 5'UTR act,STAT3 act,NF-kB neuron act,STAT1 inh,STAT1 activ conf,NFkB act,STAT3 act 2
Cc1scc(C(=O)N/N=C/c2ccc(Cl)s2)c1C,151.0*,-6.4,128.1,105.4,1.19,-58.2,180.7*,130.2,101.6
CCN(CC)c1ccc(NC(=O)c2cccc(C)c2OC)c(C)c1,152.5*,9.2,98.0,96.9,4.15*,-57.4,175.4*,137.0*,105.6
CN(C)c1ccc(C(=O)/C=C/c2ccco2)cc1,168.4*,32.1,203.5*,74.0,5.56*,-75.8,177.9*,120.1,122.3*
CCOc1ccc(-n2c(SCc3ccc([N+](=O)[O-])cc3)nnc2-c2ccccc2)cc1,106.7,-3.8,11.7,101.0,0.69,-7.5,.,.,.
O=C(c1cc(-c2ccccc2)nc2ccccc12)N1CCc2ccccc2C1,96.3,-8.8,15.7,106.3,0.86,4.2,.,.,.
COc1cc(C(=S)N2CCCC2)cc(Cl)c1OCC(=O)Nc1ccc(C)cc1C,94.0,8.1,-13.9,91.6,1.28,8.7,.,.,.
CC1CCN(c2cc(N3CCN(C(=O)c4ccc(F)c(F)c4)CC3)c([N+](=O)[O-])cc2F)CC1,101.7,-9.0,-10.2,105.1,0.93,0.6,.,.,.
COc1ccc(C(O)c2nc3ccccc3s2)cc1 (centres undefined),106.1,26.2,-1.0,78.2,1.19,-6.8,.,.,.
COc1ccc(-n2ncc3c(NCC4CCCO4)ncnc32)cc1 (centres undefined),172.5*,10.2,113.6,94.5,2.71,-79.3,182.2*,131.0,122.1*
CC(=O)Nc1ccc(Nc2cc(-c3ccccc3)nc3ncnn23)cc1,102.8,18.2,17.7,86.4,0.87,-5.0,.,.,.
Cc1ccc2cccc(OCC(=O)N3CC(C)CC(C)C3)c2n1 (centres undefined),93.8,-6.5,-14.6,110.0,0.9,8.2,.,.,.
Cc1ccc(Nc2nc(C3CC3)cs2)cc1,151.2*,7.6,239.3*,94.0,8.82*,-53.5,228.3*,116.7,93.8
CC(Oc1ccc2ccc(=O)oc2c1)C(=O)c1ccccc1 (centres undefined),105.5,23.2,-2.3,79.2,0.95,-6.2,.,.,.
O=C(N/N=C/c1ccc2c(c1)OCO2)c1cccs1,174.4*,13.6,72.3,91.9,4.3*,-84.2,204.0*,133.5*,117.0*
CC(=O)c1cccc(Nc2nc(-c3ccccc3)cs2)c1,168.3*,2.9,169.5*,106.0,4.8*,-73.7,230.2*,152.1*,111.9*
COc1ccccc1OCC(=O)Nc1ccc(-c2nnc(-c3ccco3)o2)cc1,120.2,-4.2,25.5,105.6,1.2,-20.8,.,.,.
Cc1ccsc1/C=N/Nc1nc2ccccc2[nH]1,152.7*,-1.2,145.3*,102.9,5.32*,-59.0,192.8*,132.1,106.7
Cc1nc2c(ccc3nc(NC(=O)c4ccc5c(c4)OCCO5)sc32)s1,168.5*,34.6,123.1,72.2,5.38*,-74.7,230.0*,129.2,103.8
O=C(Nc1ccc2c(c1)CCC2)c1ccc(F)cc1,173.7*,32.1,196.6*,70.8,8.48*,-81.0,232.8*,114.1,86.8
CCOc1cc(C(=S)N2CCCC2)ccc1OCC(=O)Nc1c(C)cc(C)cc1C,97.8,14.2,.,93.0,1.12,2.5,.,.,.
O=C(O)c1ccccc1C(=O)Nc1ccc(-c2csc(-c3ccccc3)n2)cc1,157.4*,3.6,59.6,97.7,1.74,-64.2,141.4*,122.8,100.2
COCC(C)n1c(SCC(=O)N2CCc3ccccc3C2)nc2ccccc2c1=O (centres undefined),100.4,-1.7,6.2,99.5,0.79,-0.4,.,.,.
CCCCNC(=S)Nc1ccc(-c2nc3ccc(C)cc3s2)cc1,151.2*,26.3,180.4*,80.0,10.6*,-56.6,210.2*,142.8*,100.5
CCOC(=O)c1sc(-c2ccc(OC)cc2)cc1N,156.7*,-1.6,158.7*,104.9,7.1*,-62.1,205.5*,136.8*,108.6
COc1cc(/C=N/NC(=O)c2nonc2N)cc(OC)c1OC,110.2,5.0,9.8,101.5,1.1,-12.5,.,.,.
SMILES,STAT1 activator,STAT3 inh,APP 5'UTR act,STAT3 act,NF-kB neuron act,STAT1 inh,STAT1 activ conf,NFkB act,STAT3 act 2
C/C(=N\NC(=O)c1ccncc1)c1cccs1,120.4,11.5,-4.8,97.2,1.34,-24.5,.,.,.
Fc1ccccc1OCCSc1nnnn1-c1ccccc1,161.2*,13.5,161.9*,91.4,6.65*,-53.1,218.9*,124.5,115.2*
Cc1ccc(-c2nnn(CCC(=O)NC3CCCC3)n2)cc1,94.5,11.1,19.5,98.9,1.22,6.1,.,.,.
COc1cc(/C=N/O)ccc1OCc1ccc(Cl)cc1,155.2*,22.4,191.2*,84.7,8.39*,-59.3,282.9*,147.5*,141.1*
Cc1nn(CCCC(=O)Nc2cccnc2Cl)c(C)c1[N+](=O)[O-],103.1,5.4,-4.4,97.3,1.15,-3.4,.,.,.
COc1ccc2oc3cc(C)[n+]([O-])c(-c4ccc(Cl)cc4)c3c2c1,92.3,9.2,-8.4,93.3,1.06,7.8,.,.,.
O=C(Nc1ccc2oc(-c3ccccc3)nc2c1)C1CCCO1 (centres undefined),155.3*,-9.3,146.6*,111.6,3.65*,-62.6,182.2*,133.7*,102.2
CCc1ccc(OCC(=O)N(CC)CC)cc1,108.2,6.5,15.7,97.9,1.22,-9.2,.,.,.
COc1ccc(CC(=O)Nc2nnc(C(C)C)s2)cc1,102.2,4.9,16.5,100.3,1.38,-3.8,.,.,.
O=C(CC1NCCNC1=O)Nc1ccc([N+](=O)[O-])cc1 (centres undefined),105.7,-8.9,1.9,111.6,0.94,-9.7,.,.,.
CCOc1ccc(OCCSc2nc3ccccc3[nH]2)cc1,89.7,17.4,3.2,88.4,1.1,9.7,.,.,.
Cc1ccccc1Nc1nc(N)nc(CSc2ccc(F)cc2)n1,156.1*,4.8,167.6*,100.8,6.03*,-65.1,194.7*,127.4,124.6*
COc1ccccc1-c1coc2cc(OC(=O)/C=C/c3ccccc3)ccc2c1=O,103.8,-11.8,-0.6,110.5,1.21,-4.2,.,.,.
Cc1nn2c(-c3ccc(Cl)cc3Cl)nnc2s1,95.5,-2.1,-7.0,106.2,0.99,5.0,.,.,.
O=C(O)c1ccc(-c2nc(-c3ccccc3)cs2)cc1,156.9*,-10.6,89.1,113.7,2.32,-60.6,178.6*,125.8,128.5*
Cc1cnc(NC(=O)COc2ccccc2)s1,166.3*,25.9,167.7*,81.5,4.26*,-72.4,179.4*,130.3,100.7

# Bioassay records deposited in PubChem by several laboratories.
